Assay results published in ChEMBL document CHEMBL1641459, “Virtual screening and synthesis of quinazolines as novel JAK2 inhibitors” (Bioorg Med Chem, 2011).
Calls of active or inactive are those of the source. No cut-off for these calls is given here.

Experiments:
SK-OV-3 = experiment: Cytotoxicity against human SKOV3 cells after 48 hrs by MTT assay; type: functional, cell-based; conditions: SK-OV-3, 48 h
HeLa = experiment: Cytotoxicity against human HeLa cells after 48 hrs by MTT assay; type: functional, cell-based
HT-29 [1] = experiment: Cytotoxicity against human HT-29 cells after 48 hrs by MTT assay; type: functional, cell-based; conditions: HT-29, 48 h
[2] = biological target: Tyrosine-protein kinase JAK2 (Homo sapiens) (UniProt O60674); experiment: Inhibition of recombinant JAK2 at 20 uM
Sequence of Tyrosine-protein kinase JAK2 (Homo sapiens) (O60674 whole entry): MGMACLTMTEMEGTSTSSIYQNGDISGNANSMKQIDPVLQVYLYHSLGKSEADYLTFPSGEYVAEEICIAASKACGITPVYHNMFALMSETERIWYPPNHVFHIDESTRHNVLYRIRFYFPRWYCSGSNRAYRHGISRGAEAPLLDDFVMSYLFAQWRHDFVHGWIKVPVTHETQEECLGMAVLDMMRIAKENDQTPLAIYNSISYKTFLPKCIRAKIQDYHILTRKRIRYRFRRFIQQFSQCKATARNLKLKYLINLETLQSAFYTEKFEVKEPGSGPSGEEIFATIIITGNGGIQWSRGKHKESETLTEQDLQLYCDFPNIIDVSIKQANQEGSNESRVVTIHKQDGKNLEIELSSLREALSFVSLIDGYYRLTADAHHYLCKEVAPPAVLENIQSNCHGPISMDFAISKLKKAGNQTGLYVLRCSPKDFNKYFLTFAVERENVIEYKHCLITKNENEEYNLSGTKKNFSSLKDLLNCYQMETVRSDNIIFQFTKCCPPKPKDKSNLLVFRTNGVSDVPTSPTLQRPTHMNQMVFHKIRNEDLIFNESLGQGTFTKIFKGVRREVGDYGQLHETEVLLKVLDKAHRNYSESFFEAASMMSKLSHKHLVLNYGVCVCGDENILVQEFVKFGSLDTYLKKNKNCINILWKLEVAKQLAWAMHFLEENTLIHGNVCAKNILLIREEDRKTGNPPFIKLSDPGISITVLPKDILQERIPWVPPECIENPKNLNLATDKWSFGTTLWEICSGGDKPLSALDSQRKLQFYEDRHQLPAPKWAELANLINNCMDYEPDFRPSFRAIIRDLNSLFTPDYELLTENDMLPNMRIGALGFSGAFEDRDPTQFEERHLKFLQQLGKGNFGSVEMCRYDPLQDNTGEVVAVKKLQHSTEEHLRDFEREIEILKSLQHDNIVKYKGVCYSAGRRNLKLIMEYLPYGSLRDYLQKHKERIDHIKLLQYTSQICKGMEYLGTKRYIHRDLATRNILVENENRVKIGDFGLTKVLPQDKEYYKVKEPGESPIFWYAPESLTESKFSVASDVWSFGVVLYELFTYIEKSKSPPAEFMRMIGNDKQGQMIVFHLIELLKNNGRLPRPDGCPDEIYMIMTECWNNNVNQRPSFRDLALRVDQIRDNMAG

[3] = biological target: Tyrosine-protein kinase JAK2 (Homo sapiens) (UniProt O60674); experiment: Inhibition of human JAK2-mediated IL6-induced Stat3-STAT3-dependent luciferase activity in human HT-29 cells at 5 to 20 uM by Western blotting; type: cell-based; conditions: in the assay text read “by luciferase reporter gene assay” for “by Western blotting”
Summary of the method: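 HT-29 cells co-transfected with pSTAT3-Luc and phRL-TK; after 24 h serum-starved overnight, treated 1 h with compound at varying concentrations and stimulated with IL-6 (20 ng/mL); dual luciferase readout normalised to Renilla; three independent experiments, Student's t-test.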

[4] = biological target: Tyrosine-protein kinase JAK2 (Homo sapiens) (UniProt O60674); experiment: Inhibition of IL-6-induced JAK2 phosphorylation in human HT-29 cells by Western blotting; type: cell-based
Summary of the method: (§1)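 HT-29 cells treated with IL-6 for 0.5 h, then compound (10, 20 µM or 50, 100 µM); lysed in ice-cold Hepes/Triton X-100 buffer with protease/phosphatase inhibitors, 30–40 µg protein immunoblotted for JAK2 and p-JAK2, ECL detection, GAPDH control; densitometry as % of control, three independent experiments.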

HT-29 [5] = experiment: Induction of cell cycle arrest in human HT-29 cells assessed as decrease in accumulation at G1 phase at 5 to 20 uM after 24 hrs by flow cytometry; type: functional, cell-based
Summary of the method: (§2)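 HT-29 cells grown to 70–80% confluence, treated at 5, 10 and 20 µM for 24 h, fixed in 70% ethanol 1 h on ice, stained with propidium iodide (50 µg/mL) plus RNase A for 30 min in the dark at room temperature, DNA content by flow cytometry; means of three independent experiments, Student's t-test.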

HT-29 [6] = experiment: Induction of cell cycle arrest in human HT-29 cells assessed as increase accumulation at G2/M phase at 5 to 20 uM after 24 hrs by flow cytometry; type: functional, cell-based; summary of the method: as §2
[7] = biological target: Tyrosine-protein kinase JAK2 (Mus musculus) (UniProt Q62120); experiment: Inhibition of IL-6-induced JAK2 phosphorylation in mouse embryonic stem cells at 20 uM by Western blotting; type: cell-based
Sequence of Tyrosine-protein kinase JAK2 (Mus musculus) (Q62120 whole entry): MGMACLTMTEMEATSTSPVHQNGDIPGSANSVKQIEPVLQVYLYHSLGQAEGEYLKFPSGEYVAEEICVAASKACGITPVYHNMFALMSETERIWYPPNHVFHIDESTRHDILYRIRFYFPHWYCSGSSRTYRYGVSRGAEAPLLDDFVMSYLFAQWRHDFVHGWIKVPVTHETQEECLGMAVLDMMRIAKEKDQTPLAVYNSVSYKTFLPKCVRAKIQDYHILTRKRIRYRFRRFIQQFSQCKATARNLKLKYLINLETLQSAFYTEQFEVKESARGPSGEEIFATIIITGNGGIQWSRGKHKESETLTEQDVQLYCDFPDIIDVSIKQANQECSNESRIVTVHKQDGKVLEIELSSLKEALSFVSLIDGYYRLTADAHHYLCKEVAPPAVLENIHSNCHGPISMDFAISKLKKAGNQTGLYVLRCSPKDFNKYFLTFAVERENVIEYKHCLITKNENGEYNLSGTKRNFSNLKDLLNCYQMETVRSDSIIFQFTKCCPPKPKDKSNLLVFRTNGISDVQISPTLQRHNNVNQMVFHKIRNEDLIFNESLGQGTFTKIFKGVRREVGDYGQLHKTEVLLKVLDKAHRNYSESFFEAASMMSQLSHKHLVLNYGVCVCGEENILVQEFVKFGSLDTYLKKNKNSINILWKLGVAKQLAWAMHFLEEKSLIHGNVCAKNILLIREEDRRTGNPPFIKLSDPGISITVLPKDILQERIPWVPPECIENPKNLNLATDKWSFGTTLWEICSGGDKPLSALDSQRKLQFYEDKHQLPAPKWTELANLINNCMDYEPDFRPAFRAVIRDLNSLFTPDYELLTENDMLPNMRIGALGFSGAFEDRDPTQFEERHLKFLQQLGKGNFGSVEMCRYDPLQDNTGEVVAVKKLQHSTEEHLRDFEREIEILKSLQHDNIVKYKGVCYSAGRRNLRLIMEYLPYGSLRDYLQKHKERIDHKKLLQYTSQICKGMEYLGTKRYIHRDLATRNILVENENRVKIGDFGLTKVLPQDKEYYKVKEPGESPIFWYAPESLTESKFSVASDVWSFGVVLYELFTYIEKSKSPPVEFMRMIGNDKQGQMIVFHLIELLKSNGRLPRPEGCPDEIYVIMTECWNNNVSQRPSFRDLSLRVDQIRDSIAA
Summary of the method: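 Mouse embryonic stem cells pretreated with IL-6, then exposed to compound; p-JAK2 level assessed by Western blotting.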

HT-29 [8] = experiment: Induction of cell cycle arrest in human HT-29 cells assessed as increase accumulation at G2/M phase at 10 to 30 uM after 48 hrs by flow cytometry; type: functional, cell-based
Summary of the method: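 HT-29 cells at 70–80% confluence treated at 10, 20 and 30 µM for 48 h, ethanol-fixed (70%, 1 h on ice), propidium iodide stained with RNase A, DNA content analysed by flow cytometry; three independent experiments, Student's t-test versus untreated control.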

[9] = biological target: Tyrosine-protein kinase JAK2 (Homo sapiens) (UniProt O60674); experiment: Inhibition of IL-6-induced JAK2 phosphorylation in human HT-29 cells at 50 to 100 uM by Western blotting; type: cell-based; summary of the method: as §1
[10] = biological target: Tyrosine-protein kinase JAK2 (Homo sapiens) (UniProt O60674); experiment: Inhibition of IL-6-induced JAK2 phosphorylation in human HT-29 cells at 10 to 20 uM by Western blotting; type: cell-based; summary of the method: as §1
HT-29 [11] = experiment: Cytotoxicity against human HT-29 cells upto 25 uM after 48 hrs by MTT assay; type: functional, cell-based
Summary of the method: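 MTT assay: cells seeded at 1 × 10⁵ cells/mL in RPMI-1640 with 10% FBS, compounds added after 24 h at various concentrations and exposed 48 h; MTT (5 mg/mL stock in PBS) added for 4 h, formazan dissolved in DMSO, absorbance read at 540 nm. Cells cultured in RPMI-1640, 10% FBS, 37 °C, 5% CO₂.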

inhibition [2] | SMILES | IC50 (SK-OV-3) | IC50 (HeLa) | IC50 (HT-29 [1]) | also measured
23.8% | COc1cc2ncnc(Nc3cccc(O)c3)c2cc1OC | 37.5 µM | 43.9 µM | 59.7 µM | –
43% | COc1cc2ncnc(Nc3cccc4ccccc34)c2cc1OC | 16.7 µM | 8.02 µM | 7.65 µM | inhibition [3]: Active; inhibition [4]: Dose-dependent effect; Activity (HT-29 [5]): Active; Activity (HT-29 [6]): Active
10.6% | COc1cc2ncnc(Nc3ccccc3C)c2cc1OC | > 100 µM | > 100 µM | > 100 µM | –
33.1% | COc1cc2ncnc(Nc3ccc(O)cc3)c2cc1OC | 74.6 µM | 51.5 µM | 93 µM | –
14.4% | COc1cc2ncnc(Nc3nc4c(Cl)cccc4s3)c2cc1OC | > 100 µM | > 100 µM | > 100 µM | –
29.3% | COc1cc2ncnc(Nc3ccc(Br)cc3)c2cc1OC | > 100 µM | – | > 100 µM | –
29.4% | COc1cccc(Nc2ncnc3cc(OC)c(OC)cc23)c1 | > 100 µM | > 100 µM | > 100 µM | –
25.3% | COc1ccc(CCNc2ncnc3cc(OC)c(OC)cc23)cc1OC | > 100 µM | > 100 µM | > 100 µM | –
– | COc1ccc(Nc2ncnc3cc(OC)c(OC)cc23)cc1 | > 100 µM | – | – | –
44.4% | COc1cc2ncnc(NN3CCOCC3)c2cc1OC | > 100 µM | > 100 µM | > 100 µM | inhibition [7]: Active
38% | COCCNc1ncnc2cc(OC)c(OC)cc12 | > 100 µM | > 100 µM | > 100 µM | –
18.4% | COc1cc2ncnc(Nc3ccc(C)cc3)c2cc1OC | 91.9 µM | 99.5 µM | 57.9 µM | –
55.1% | N#C/C(=C\c1ccc(O)c(O)c1)C(=O)NCc1ccccc1 | – | > 100 µM | 78.5 µM | Activity (HT-29 [8]): Active; inhibition [9]: Active; inhibition [10]: inactive; Activity (HT-29 [11]): inactive
29.5% | COc1cc2ncnc(NCCN3CCOCC3)c2cc1OC | > 100 µM | > 100 µM | > 100 µM | –
